Laboratory results as given in ChEMBL document CHEMBL4011636, “Utilization of an Active Site Mutant Receptor for the Identification of Potent and Selective Atypical 5-HT2C Receptor Agonists” (J Med Chem, 2017).

Tests used:
[1] = Protein binding in rat plasma; type: ADME, cell-free; conditions: read-out: PPB (converted)
[2] = biological target: T1, 5-hydroxytryptamine receptor 2C (Homo sapiens, UniProt P28335); assay: Agonist activity at recombinant human 5-HT2C receptor expressed in HEK293E cells assessed as induction of intracellular Ca2+ levels after 90 secs by Fluo-4-dye based FLIPR assay; type: functional, cell-based, HEK293
T1 sequence (P28335 whole entry): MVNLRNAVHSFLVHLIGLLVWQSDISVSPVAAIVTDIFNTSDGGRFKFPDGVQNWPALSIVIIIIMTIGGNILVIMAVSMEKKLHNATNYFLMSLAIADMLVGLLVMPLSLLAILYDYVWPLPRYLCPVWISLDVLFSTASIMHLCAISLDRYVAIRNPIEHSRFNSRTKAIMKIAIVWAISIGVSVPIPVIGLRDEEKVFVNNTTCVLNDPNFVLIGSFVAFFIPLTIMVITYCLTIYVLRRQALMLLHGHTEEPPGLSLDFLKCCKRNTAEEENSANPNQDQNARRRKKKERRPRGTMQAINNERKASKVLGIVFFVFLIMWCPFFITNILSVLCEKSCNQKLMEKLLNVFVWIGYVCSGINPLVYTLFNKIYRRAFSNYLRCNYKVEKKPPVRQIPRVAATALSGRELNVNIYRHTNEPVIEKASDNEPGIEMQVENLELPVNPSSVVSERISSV
Method in brief: (§1)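 HEK293E cells stably expressing human receptor (VNV isoform for 5-HT2C; ~400−795 fmol/mg protein), grown in DMEM with 10% dialyzed FBS and G418. Cells plated at 20 000/well in serum-free DMEM overnight at 37 °C, then loaded 1 h at room temperature with 5 μM Fluo-4 in HBSS/25 mM HEPES. Eleven compound concentrations added on FLIPR, Ca2+ signal read for 90 s. EC50 from a four-parameter logistic fit, at least triplicate.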

[3] = Drug uptake in Sprague-Dawley rat brain at 30 mg/kg, po measured at 1 hr post dose by LC/MS-MS analysis; type: ADME, organism-based; conditions: read-out: Drug uptake
Method in brief: (§2)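 Male rats given 30 mg/kg orally in 0.15% docusate sodium/2% PVP-K/97.85% water. Plasma and brain were sampled at a single time point after dosing. Brain was diluted 1:2 (vol/weight) with water before homogenization (dilution factor 3). Concentrations were measured by LC/MS−MS after acetonitrile protein precipitation. Values are the average of three animals; B/P is the brain to plasma ratio.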

[4] = Permeability of compound at pH 5.5 by PAMPA; type: physicochemical; conditions: read-out: permeability
[5] = Permeability across basolateral to apical side in human Caco2 cells; type: ADME, cell-based; conditions: Caco-2, read-out: permeability
[6] = Efflux ratio of permeability across basolateral to apical side in human Caco2 cells; type: ADME, cell-based; conditions: Caco-2
[7] = Plasma concentration in Sprague-Dawley rat at 30 mg/kg, po measured at 1 hr post dose by LC/MS-MS analysis; type: ADME, organism-based; method in brief: as §2
[8] = Ratio of drug uptake in Sprague-Dawley rat brain to plasma at 30 mg/kg, po measured at 1 hr post dose by LC/MS-MS analysis; type: ADME, organism-based; conditions: read-out: BPR; method in brief: as §2
[9] = Permeability across apical to basolateral side in human Caco2 cells; type: ADME, cell-based; conditions: Caco-2, read-out: permeability
[10] = Half life in rat microsomes; type: ADME, Microsome
[11] = biological target: T2, 5-hydroxytryptamine receptor 2C (Homo sapiens) (UniProt P28335); assay: Intrinsic activity at recombinant human 5-HT2C receptor expressed in HEK293E cells assessed as induction of intracellular Ca2+ levels after 90 secs by Fluo-4-dye based FLIPR assay relative to serotonin; type: functional, cell-based; conditions: HEK293
T2 sequence (whole entry): T1 sequence (P28335 whole entry)
Method in brief: (§3)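 FLIPR Fluo-4 Ca2+ assay in HEK293E cells stably expressing the human receptor (VNV isoform for 5-HT2C), eleven-point concentration series, 90 s read. Response normalized to 3 μM serotonin on the same plate (defined as IA = 1). Intrinsic activity taken from a four-parameter logistic fit.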

[12] = Metabolic stability in human liver microsomes assessed as parent compound remaining at […] after 10 mins; type: ADME, microsome; conditions: read-out: Stability
[13] = Permeability of compound at pH 7.4 by PAMPA; type: physicochemical; conditions: read-out: permeability
[14] = Metabolic stability in rat liver microsomes assessed as parent compound remaining at […] after 10 mins; type: ADME, microsome; conditions: read-out: Stability
[15] = Half life in human microsomes; type: ADME, Microsome
[16] = biological target: 5-hydroxytryptamine receptor 2A (Homo sapiens, UniProt P28223); assay: Agonist activity at recombinant human 5-HT2A receptor expressed in HEK293E cells assessed as induction of intracellular Ca2+ levels after 90 secs by Fluo-4-dye based FLIPR assay; type: cell-based, HEK293; method in brief: as §1
[17] = Protein binding in human plasma; type: ADME, cell-free; conditions: read-out: PPB (converted)
[18] = biological target: T3, 5-hydroxytryptamine receptor 2B (Homo sapiens, UniProt P41595); assay: Agonist activity at recombinant human 5-HT2B receptor expressed in HEK293E cells assessed as induction of intracellular Ca2+ levels after 90 secs by Fluo-4-dye based FLIPR assay; type: cell-based, HEK293; method in brief: as §1
[19] = Drug uptake in Sprague-Dawley rat brain at 30 mg/kg, po measured at 2 hrs post dose by LC/MS-MS analysis; type: ADME, organism-based; conditions: read-out: Drug uptake; method in brief: as §2
[20] = Ratio of drug uptake in Sprague-Dawley rat brain to plasma at 30 mg/kg, po measured at 2 hrs post dose by LC/MS-MS analysis; type: ADME, organism-based; conditions: read-out: BPR; method in brief: as §2
[21] = Plasma concentration in Sprague-Dawley rat at 30 mg/kg, po measured at 2 hrs post dose by LC/MS-MS analysis; type: ADME, organism-based; method in brief: as §2
[22] = Agonist activity at recombinant human 5-HT2C receptor D134A mutant expressed in HEK293E cells assessed as induction of intracellular Ca2+ levels after 90 secs by Fluo-4-dye based FLIPR assay; type: cell-based; conditions: HEK293
Rattus norvegicus [23] = assay: Antiobesity activity in ad libitum feeding Sprague-Dawley rat model assessed as reduction in food pellet consumption at 10 mg/kg, po administered at 60 mins prior to the onset of the dark cycle followed by incubation for first 8 hrs in light cycle and 12 hrs in dark cycle; type: functional; parameters: scale not given: the % may be the effect or the level left
Method in brief: (§4)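 Male Sprague Dawley rats (~225 g; n = 6), trained in operant chambers, dosed orally with compound or vehicle (14% PPG, 1% Tween, 85% water) 60 min before dark onset. Food intake was monitored in individual boxes for 20 h (12 h dark plus first 8 h light). Percent reduction was computed from drug-treated versus vehicle-treated total intake.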

Rattus norvegicus [24] = assay: Antiobesity activity in ad libitum feeding Sprague-Dawley rat model assessed as reduction in food intake at 10 mg/kg, po administered at 60 mins prior to the onset of the dark cycle followed by incubation for first 8 hrs in light cycle and 12 hrs in dark cycle; type: functional; parameters: scale not given: the % may be the effect or the level left; method in brief: as §4
[25] = biological target: T3, 5-hydroxytryptamine receptor 2B; assay: Intrinsic activity at recombinant human 5-HT2B receptor expressed in HEK293E cells assessed as induction of intracellular Ca2+ levels after 90 secs by Fluo-4-dye based FLIPR assay relative to serotonin; type: functional, cell-based; conditions: HEK293; method in brief: as §3

5-hydroxytryptamine receptor 2A, sequence (P28223 whole entry): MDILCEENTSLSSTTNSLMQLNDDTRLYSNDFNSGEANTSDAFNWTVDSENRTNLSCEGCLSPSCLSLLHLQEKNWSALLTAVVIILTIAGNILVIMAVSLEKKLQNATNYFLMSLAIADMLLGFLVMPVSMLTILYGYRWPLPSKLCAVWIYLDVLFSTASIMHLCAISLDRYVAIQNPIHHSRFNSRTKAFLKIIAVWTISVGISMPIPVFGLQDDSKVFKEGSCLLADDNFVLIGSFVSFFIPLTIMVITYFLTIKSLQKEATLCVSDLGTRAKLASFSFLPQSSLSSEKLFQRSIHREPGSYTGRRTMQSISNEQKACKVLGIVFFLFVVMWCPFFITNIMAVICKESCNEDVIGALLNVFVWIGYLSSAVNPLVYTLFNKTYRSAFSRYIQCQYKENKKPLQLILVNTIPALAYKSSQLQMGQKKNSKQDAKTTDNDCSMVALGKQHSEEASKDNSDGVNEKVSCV
T3 sequence (P41595 whole entry): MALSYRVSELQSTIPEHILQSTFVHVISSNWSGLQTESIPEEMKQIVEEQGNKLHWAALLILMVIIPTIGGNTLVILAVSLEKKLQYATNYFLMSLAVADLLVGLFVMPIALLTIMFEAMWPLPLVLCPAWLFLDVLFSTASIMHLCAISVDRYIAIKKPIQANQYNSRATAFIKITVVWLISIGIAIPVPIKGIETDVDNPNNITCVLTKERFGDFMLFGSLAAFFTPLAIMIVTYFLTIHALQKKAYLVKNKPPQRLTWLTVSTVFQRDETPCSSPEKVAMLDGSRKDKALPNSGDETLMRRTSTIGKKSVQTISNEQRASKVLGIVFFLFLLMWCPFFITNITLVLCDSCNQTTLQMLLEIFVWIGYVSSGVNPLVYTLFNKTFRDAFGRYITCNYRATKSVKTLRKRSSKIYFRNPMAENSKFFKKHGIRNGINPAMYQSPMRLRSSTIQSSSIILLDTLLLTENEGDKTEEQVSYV

Structure (SMILES)	EC50 [2] [nM]	Intrinsic activity [11]	remaining at 10 min [12] [%]	remaining at 10 min [14] [%]	EC50 [16] [nM]	EC50 [18] [nM]	also measured
Cc1[nH]c(-c2cccc3ccccc23)cc1C(=O)N1CCC(CO)CC1	12	0.9	76	44	> 10000	> 10000	fraction unbound [1]: 0.075; concentration at 1 h [3]: 202 nM; Papp [4]: 62.4 ×10⁻⁶ cm/s; Papp B→A [5]: 21.9 ×10⁻⁶ cm/s; efflux ratio [6]: 1.3; concentration at 1 h [7]: 1140 nM; Kp at 1 h [8]: 0.2; Papp A→B [9]: 17.2 ×10⁻⁶ cm/s; half-life [10]: 11 min; Papp [13]: 49.2 ×10⁻⁶ cm/s; half-life [15]: 41 min; fraction unbound [17]: 0.017
Cn1nc(-c2cccc3ccccc23)cc1C(=O)N1CCC(CO)CC1	6	1	92	37	75	> 10000	fraction unbound [1]: 0.076; Papp [4]: 58.8 ×10⁻⁶ cm/s; Papp B→A [5]: 16.8 ×10⁻⁶ cm/s; efflux ratio [6]: 0.5; Papp A→B [9]: 32.3 ×10⁻⁶ cm/s; half-life [10]: 8 min; concentration at 2 h [19]: 721 nM; Papp [13]: 61.3 ×10⁻⁶ cm/s; half-life [15]: 36 min; Kp at 2 h [20]: 0.3; fraction unbound [17]: 0.023; concentration at 2 h [21]: 2480 nM
O=C(c1csc(-c2cccc(Cl)c2Cl)n1)N1CCOCC1	119 to 128	0.8			> 10000	> 10000	EC50 [22]: 2 nM
Cc1nc(-c2cccc3ccccc23)sc1C(=O)N(C)Cc1cccnc1	12 to 15	0.8	5	4	> 10000	> 10000	
Cc1cn(-c2cccc3ccccc23)cc1C(=O)N1CCC(CO)CC1	369 to 433	0.7	67	18	> 10000	> 10000	
Cc1c(C(=O)NN2CCCCC2)nn(-c2ccc(Cl)cc2Cl)c1-c1ccc(Cl)cc1 [RIMONABANT]							Activity (Rattus norvegicus [23]): 27%
Cc1cc2c(cc1C(F)(F)F)N(C(=O)Nc1ccc(Oc3cccnc3C)nc1)CC2 [SB-243213]							Activity (Rattus norvegicus [24]): 15%
CCn1nc(-c2cccc3cccnc23)cc1-c1cccnn1	2	1	8		151	3 to 6	Intrinsic activity [25]: 0.2
Cc1nc(-c2cccc3ccccc23)sc1C(=O)N(C)CCO	30 to 50	0.9	67	22	> 10000	> 10000	
COCCN(C)C(=O)c1sc(-c2cccc3ccccc23)nc1C	14	0.9	28	7	> 10000	> 10000	
Cn1cc(-c2cccc3ccccc23)cc1C(=O)N1CCC(CO)CC1	41 to 45	1	76	57	> 10000	> 10000	
Cc1nc(-c2cccc3ccccc23)sc1C(=O)N(C)CCc1cccnc1	38 to 39	0.7	< 1	1	> 10000	> 10000	

Continued, in another order:

EC50 [2] [nM]	Intrinsic activity [11]	remaining at 10 min [12] [%]	remaining at 10 min [14] [%]	EC50 [16] [nM]	EC50 [18] [nM]	Structure (SMILES)	also measured
17 to 25	0.9	50	8	> 10000	> 10000	Cc1nc(-c2cccc3ccccc23)sc1C(=O)N1CCCC(O)CC1 (configuration not stated)	
47	0.9	84	34	> 10000	> 10000	Cc1nc(-c2cccc3ccccc23)sc1C(=O)N1CCC(O)CC1	
43 to 123	0.8			> 10000	> 10000	Cc1nc(-c2cccc3ccccc23)sc1C(=O)N1CCN(C)CC1	EC50 [22]: 130 nM
47 to 119	0.8	66	23	> 10000	> 10000	Cc1sc(-c2cccc3ccccc23)cc1C(=O)N1CCC(CO)CC1	
63 to 140	0.9	33	24	> 10000	> 10000	Cc1nc(-c2cccc3ccccc23)oc1C(=O)N1CCC(CO)CC1	
68	1	70	15	> 10000	> 10000	Cc1nc(-c2cccc3ccccc23)sc1C(=O)N1CCc2[nH]cnc2C1	
20	1	87	20	> 5000	> 10000	Cc1cc(-c2cccc3ccccc23)sc1C(=O)N1CCC(CO)CC1	
95 to 115	0.8	50	6	> 10000	> 10000	Cc1nc(-c2cccc3ccccc23)sc1C(=O)N1CCOCC1	
